# Columns and labels:
# MDA‐MB‐231 cells = assay: MTT assay; assay type: cell-based, human
# How it was run: (§1)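 Cells seeded in 48-well plates and serum-starved. They were then exposed for 72 h to test compound dissolved in DMSO over 0.1–200 μM, with viability read by MTT. IC50 calculated from concentration–response data; experiments in triplicate, reported as mean ± SD.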
# MCF‐7 cells [1] = assay: MTT assay; assay type: cell-based, human
# How it was run: as §1
# MCF‐10A cells = assay: MTT assay, cytotoxicity on normal cells; assay type: cell-based, human; settings: 72 h
# How it was run: as §1
# [2] = biological target: T1, labeled rabbit muscle actin (Oryctolagus cuniculus, UniProt P68135); assay: In vitro actin polymerization assay; assay type: biochemical; settings: 5 μM; for actin polymerization curve, RFU reached (lowest point/plateau): CTRL about 37,000 RFU
# How it was run: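 Labeled rabbit muscle actin incubated with test compound (5 μM) using a commercial polymerization kit. DMSO as negative control; latrunculin A and cytochalasin B (5 μM) as reference agents. Filament assembly followed by fluorescence (ex/em 365/410 nm) in kinetic mode for 1 h at room temperature; curves representative of three separate tests.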
# [3] = biological target: T1, labeled rabbit muscle actin; assay: In vitro actin depolymerization assay; assay type: biochemical; settings: 5 μM, added after 1 h polymerization
# How it was run: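 Labeled rabbit muscle actin first polymerized for 1 h under polymerization-assay conditions. Test compound (5 μM) then added, and fluorescence (ex/em 365/410 nm) monitored kinetically for another hour at room temperature. DMSO vehicle; latrunculin A and cytochalasin B (5 μM) as controls; three separate tests.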
# [4] = test system: Gram‐positive and Gram‐negative bacteria (E. coli, S. aureus, E. faecalis); assay: MBC determination and ampicillin control, broth dilution, all strains; assay type: cell-based; settings: all strains used, standard antibiotic control
# How it was run: (§2)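 Broth dilution per CLSI. Overnight LB cultures diluted to 4000 CFU/mL in 96-well plates, then exposed to test compound at 1, 5, 10, 20, 50 or 100 μg/mL for 18 h at 37 °C. Growth read at 600 nm against DMSO-vehicle growth control; compound-only sterility control; ampicillin as strain-sensitivity control. MIC: lowest concentration inhibiting visible growth; MBC: lowest fully bactericidal concentration. Five experiments, each in triplicate.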
# [5] = test system: Escherichia coli (ATCC 25922); assay: MIC determination, broth dilution; assay type: cell-based; settings: E. coli ATCC 25922, broth dilution, 37 °C 18 h
# How it was run: as §2
# [6] = test system: Staphylococcus aureus (ATCC 23235); assay: MIC determination, broth dilution; assay type: cell-based; settings: S. aureus ATCC 23235, broth dilution, 37 °C 18 h
# How it was run: as §2
# [7] = test system: Enterococcus faecalis (ATCC 19433); assay: MIC determination, broth dilution; assay type: cell-based; settings: E. faecalis ATCC 19433, broth dilution, 37 °C 18 h
# How it was run: as §2
# MCF‐7 cells [8] = assay: Immunofluorescence analysis of β‐actin; assay type: cell-based, human; settings: MCF‐7, 24 h, IC50 value / 5 μM
# recombinant human topo I = biological target: T2, recombinant human topo I (Homo sapiens, UniProt P11387); assay: Human topoisomerase I relaxation assay; assay type: biochemical; settings: 1 μM, supercoiled pHOT1 substrate
# T2 sequence (P11387 1-765): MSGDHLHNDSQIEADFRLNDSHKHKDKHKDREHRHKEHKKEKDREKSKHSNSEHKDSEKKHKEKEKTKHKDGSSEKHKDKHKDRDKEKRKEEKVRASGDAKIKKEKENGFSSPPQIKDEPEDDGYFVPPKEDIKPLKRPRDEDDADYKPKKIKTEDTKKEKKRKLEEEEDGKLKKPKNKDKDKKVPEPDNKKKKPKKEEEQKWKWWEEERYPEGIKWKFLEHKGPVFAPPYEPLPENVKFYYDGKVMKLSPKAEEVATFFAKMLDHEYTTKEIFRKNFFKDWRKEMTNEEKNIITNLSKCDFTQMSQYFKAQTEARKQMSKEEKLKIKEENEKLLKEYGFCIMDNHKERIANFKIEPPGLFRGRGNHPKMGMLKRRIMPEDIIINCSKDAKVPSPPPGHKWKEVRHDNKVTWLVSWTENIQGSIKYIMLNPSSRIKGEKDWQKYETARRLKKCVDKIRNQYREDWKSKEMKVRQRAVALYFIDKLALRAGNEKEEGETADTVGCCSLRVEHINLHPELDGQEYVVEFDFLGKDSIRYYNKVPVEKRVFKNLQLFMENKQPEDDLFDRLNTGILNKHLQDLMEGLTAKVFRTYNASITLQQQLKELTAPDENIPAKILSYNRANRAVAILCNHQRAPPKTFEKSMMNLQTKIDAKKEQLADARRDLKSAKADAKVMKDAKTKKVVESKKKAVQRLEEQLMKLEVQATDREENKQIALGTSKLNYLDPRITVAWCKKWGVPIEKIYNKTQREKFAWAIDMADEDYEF
# How it was run: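 Supercoiled pHOT1 (0.25 μg) relaxed by 2 U recombinant human topo I, without or with test compound at 1 μM; DMSO vehicle control; relaxed-DNA marker run alongside. Products separated on 1% agarose in 1X TAE without ethidium bromide and visualized on a UV transilluminator.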
# human topoisomerase II = human topoisomerase II (Homo sapiens, UniProt P11388); assay: Human topoisomerase II decatenation assay; assay type: biochemical; settings: kDNA substrate
# Chain of human topoisomerase II (P11388 whole entry): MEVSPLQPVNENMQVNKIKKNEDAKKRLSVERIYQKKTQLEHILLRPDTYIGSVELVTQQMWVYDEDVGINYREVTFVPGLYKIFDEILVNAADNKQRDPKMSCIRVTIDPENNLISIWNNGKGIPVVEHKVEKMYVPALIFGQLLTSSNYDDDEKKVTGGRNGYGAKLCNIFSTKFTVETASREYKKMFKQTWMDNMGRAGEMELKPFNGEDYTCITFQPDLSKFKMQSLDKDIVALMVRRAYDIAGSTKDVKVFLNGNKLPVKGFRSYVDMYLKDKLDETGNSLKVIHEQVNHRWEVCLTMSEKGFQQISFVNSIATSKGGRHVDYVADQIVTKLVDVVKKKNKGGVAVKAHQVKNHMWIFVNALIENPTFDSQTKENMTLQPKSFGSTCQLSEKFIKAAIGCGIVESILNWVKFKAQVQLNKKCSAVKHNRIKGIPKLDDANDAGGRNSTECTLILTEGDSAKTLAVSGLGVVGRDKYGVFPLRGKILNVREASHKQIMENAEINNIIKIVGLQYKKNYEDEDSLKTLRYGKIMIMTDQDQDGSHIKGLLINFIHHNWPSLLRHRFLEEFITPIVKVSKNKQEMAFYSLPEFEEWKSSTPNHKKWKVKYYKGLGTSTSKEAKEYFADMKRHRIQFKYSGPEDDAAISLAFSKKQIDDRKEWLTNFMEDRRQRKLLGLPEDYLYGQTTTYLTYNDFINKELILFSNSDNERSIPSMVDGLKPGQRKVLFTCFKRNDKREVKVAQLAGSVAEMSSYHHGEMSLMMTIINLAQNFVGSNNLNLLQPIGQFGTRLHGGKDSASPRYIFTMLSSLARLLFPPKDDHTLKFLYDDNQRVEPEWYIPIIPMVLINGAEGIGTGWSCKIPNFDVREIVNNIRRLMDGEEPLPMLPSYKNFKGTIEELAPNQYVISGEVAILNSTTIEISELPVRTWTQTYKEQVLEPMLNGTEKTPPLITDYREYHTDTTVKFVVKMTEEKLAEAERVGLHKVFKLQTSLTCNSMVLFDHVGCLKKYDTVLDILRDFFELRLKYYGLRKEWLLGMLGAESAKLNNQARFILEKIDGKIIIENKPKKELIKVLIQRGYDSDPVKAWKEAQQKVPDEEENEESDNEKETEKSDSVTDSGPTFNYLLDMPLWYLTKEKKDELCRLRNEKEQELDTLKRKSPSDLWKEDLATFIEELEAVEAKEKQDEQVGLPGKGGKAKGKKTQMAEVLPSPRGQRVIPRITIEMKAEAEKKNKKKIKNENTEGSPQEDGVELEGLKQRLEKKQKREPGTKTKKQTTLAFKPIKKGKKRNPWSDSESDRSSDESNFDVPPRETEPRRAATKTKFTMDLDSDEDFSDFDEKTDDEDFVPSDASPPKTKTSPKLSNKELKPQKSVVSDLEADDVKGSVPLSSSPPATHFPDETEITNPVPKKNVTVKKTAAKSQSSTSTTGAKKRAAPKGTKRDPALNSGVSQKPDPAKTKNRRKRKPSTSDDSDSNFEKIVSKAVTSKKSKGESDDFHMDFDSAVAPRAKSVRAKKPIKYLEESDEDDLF
# How it was run: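 Decatenation of kinetoplast DNA (0.3 μg) by 3 U human topo II, with test compound at 1 or 10 μM or DMSO vehicle; linear and decatenated kDNA markers included. Gel: 1% agarose in 1X TAE with ethidium bromide (0.5 μg/ml), UV transilluminator read-out.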
# MCF‐7 cells [9] = assay: TUNEL assay; assay type: cell-based, human; settings: MCF‐7, 24 h, at IC50 value
# [10] = MCF‐10A normal mammary epithelium, MTT
Molecule,effect on actin polymerization [2],effect on actin depolymerization [3],"IC50 (MDA‐MB‐231 cells; MDA‐MB‐231, MTT, 72 h) [µM]","IC50 (MCF‐7 cells [1]; MCF‐7, MTT, 72 h) [µM]",IC50 (MCF‐10A cells; [10]) [µM],"actin polymerization curve, RFU reached (lowest point/plateau) [2]",MIC [5] [µg/mL],MIC [6] [µg/mL],MIC [7] [µg/mL],other results
"C/C1=C/C(=O)O[C@@H]2C[C@@H](CC[C@H](C)/C=C\C=C\CC1)O[C@@](O)([C@@H]1CSC(=O)N1)C2 [Latrunculin A, reference compound]",totally impeded the actin polymerization,actin depolymerization has occurred,–,–,–,–,–,–,–,"IC50 (MDA‐MB‐231 cells; Homo sapiens, MDA-MB-231, 72 h): 0.024 µM; IC50 (MCF‐7 cells [1]; Homo sapiens, MCF7, 72 h): 0.14 µM; IC50 (MCF‐10A cells; Homo sapiens, MCF-10A): 0.045 µM"
"N.N.[Cl][Pt][Cl] [Cisplatin, reference compound]",–,–,28.7 ± 0.4,35.8 ± 0.7,81.3 ± 0.6,–,–,–,–,–
"C=C1[C@@H](C)[C@H]2[C@H](Cc3ccccc3)NC(=O)[C@]23OC(=O)/C=C/[C@H](O)CCC[C@@H](C)C/C=C/[C@H]3[C@@H]1O [CB, cytochalasin B, reference compound]",totally impeded the actin polymerization,no relevant changes in RFU,–,–,–,"approximately 20,000 RFU",–,–,–,"actin depolymerization curve, RFU reached ([3]; initial value 28,000 RFU): about 28,000 RFU"
"CC1(C)S[C@@H]2[C@H](NC(=O)[C@H](N)c3ccccc3)C(=O)N2[C@H]1C(=O)O [ampicillin, Ampicillin]",–,–,–,–,–,–,–,–,–,strain sensibility to ampicillin [4]: ampicillin‐sensible
"[4,5‐dichloro‐[(N‐methyl‐N’(2‐hydroxy‐2‐phenyl‐ethyl)imidazole‐2‐ylidene]silver(I)] acetate [Compound 6]","inhibitory activity on the polymerization of G‐actin, higher than that of CB",able to act as a depolymerization inducer,38.1 ± 0.8,13.2 ± 0.3,> 200,"approximately 13,000 RFU",10,5,10,"time to reach the lowest point of the polymerization curve [2]: around 12 minutes; actin cytoskeleton organization / cell morphology (MCF‐7 cells [8]): caused comparable disorganization of this structure; inhibition of hTopo I activity (recombinant human topo I): total inhibition of the enzyme activity; inhibition of hTopo II activity (human topoisomerase II; 1 μM): did not produce the enzyme inhibition; inhibition of hTopo II activity (human topoisomerase II; 10 μM): totally inhibit the hTopo II activity; apoptosis (green nuclear fluorescence, DNA fragmentation) (MCF‐7 cells [9]): induced apoptosis"
"COC(Cn1ccn(C)[c]1=[Ag-2][I])c1ccccc1 (stereo not shown) [Compound 3, [N‐methyl,N’‐(2‐metoxy‐2‐phenyl)ethyl‐imidazole‐2‐ylidenesilver(I)] iodide]",–,–,52.6 ± 0.3,31.8 ± 0.8,> 200,–,5,5,10,–
